Experimental data reported in ChEMBL document CHEMBL2429741 (J Med Chem, 2013).

How the values were obtained:
[1] = target: T1, 1-deoxy-D-xylulose 5-phosphate reductoisomerase (Mycobacterium tuberculosis, UniProt P9WNS1); test: Inhibition of Mycobacterium tuberculosis IspC by photometric assay
T1 sequence (P9WNS1 whole entry): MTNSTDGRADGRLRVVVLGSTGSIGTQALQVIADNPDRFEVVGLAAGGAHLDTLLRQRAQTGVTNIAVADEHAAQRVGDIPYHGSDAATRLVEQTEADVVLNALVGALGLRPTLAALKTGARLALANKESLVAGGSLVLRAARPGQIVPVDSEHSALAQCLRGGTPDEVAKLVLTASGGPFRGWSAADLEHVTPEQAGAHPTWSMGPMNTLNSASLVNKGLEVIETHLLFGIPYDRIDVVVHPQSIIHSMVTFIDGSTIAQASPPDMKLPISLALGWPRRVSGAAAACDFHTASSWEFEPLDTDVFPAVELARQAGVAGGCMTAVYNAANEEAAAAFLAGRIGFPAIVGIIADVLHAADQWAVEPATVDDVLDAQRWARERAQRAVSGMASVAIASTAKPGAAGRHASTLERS
Procedure, shortened: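 Photometric NADPH-consumption assay at pH 7.6 (Tris) with 5 mM MgCl2, 5 mM DTT, 0.5 mM NADPH and 0.02 U IspC. Inhibitor 1:3 series covered about 200–0.003 μM. Started with 1-deoxy-D-xylulose 5-phosphate (0.5–5.0 mM final); A340 read at room temperature.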

Plasmodium falciparum [2] = test: Antimicrobial activity against chloroquine-resistant blood stage forms of Plasmodium falciparum Dd2 after 3 days by HRP2-based ELISA; type: functional, organism-based; conditions: Dd2, 72 h
Procedure, shortened: (§1)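 Sorbitol-synchronized ring-stage parasites (0.05% parasitemia, 1.5% hematocrit, O Rh+ erythrocytes) in RPMI 1640/HEPES/glutamine/gentamycin/0.5% Albumax, 37 °C, 5% CO2, 5% O2. Added to plates precoated with 3-fold compound dilutions from DMSO stocks; 3-day incubation; plates freeze-thawed twice; HRP2 ELISA. Chloroquine control each run. IC50 from nonlinear regression of log concentration-response; mean of two independent duplicate determinations.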

Plasmodium falciparum [3] = test: Antimicrobial activity against chloroquine-sensitive blood stage forms of Plasmodium falciparum 3D7 after 3 days by HRP2-based ELISA; type: functional, organism-based; conditions: 3D7, 72 h; procedure, shortened: as §1
[4] = Inhibition of Plasmodium falciparum IspC expressed in recombinant Escherichia coli M15 by photometric assay
Procedure, shortened: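 His-tagged enzyme from E. coli M15 pREP4 pQEIspCplasart20, induced with 1 mM IPTG overnight at 30 °C, Ni-imidazole purified, about 95% pure. Inhibitor 1:3 over about 200–0.003 μM. DXP start, final 0.5–5.0 mM. 340 nm, room temperature. Nonlinear-regression IC50, ≥8 points.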

[5] = Inhibition of Escherichia coli IspC by photometric assay
Procedure, shortened: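 NADPH-coupled photometric read at 340 nm, room temperature. Inhibitor 1:3 dilutions over about 200–0.003 μM. Started with 1-deoxy-D-xylulose 5-phosphate, final 0.5–5.0 mM. IC50 from nonlinear regression of ≥8 points, mean ± SD; generally 2–3 independent determinations.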

CN(O)C(=O)CCC(c1ccc(F)c(F)c1)P(=O)(O)O (stereo unspecified)
IC50 [1]: 770 nM
IC50 (Plasmodium falciparum [2]): 40 nM
IC50 (Plasmodium falciparum [3]): 122 nM
IC50 [4]: 3.4 nM
IC50 [5]: 117 nM

Cc1ccc(C(OCC(=O)N(C)O)P(=O)(O)O)cc1 (stereo unspecified)
IC50 [1]: 4000 nM
IC50 [4]: 25 nM
IC50 [5]: 320 nM

CN(O)C(=O)CS[C@H](c1ccccc1)P(=O)(O)O
IC50 [1]: 83000 nM
IC50 [4]: 12000 nM
Ki [4]: 2200 nM
IC50 [5]: 4000 nM

O=C(CSC(c1ccc(Cl)c(Cl)c1)P(=O)(O)O)NO (racemic)
IC50 [1]: 720 nM
IC50 (Plasmodium falciparum [2]): 870 nM
IC50 (Plasmodium falciparum [3]): 540 nM
IC50 [4]: 200 nM
IC50 [5]: 44 nM

Cc1ccc(C(CCC(=O)N(C)O)P(=O)(O)O)cc1 (stereo unspecified)
IC50 [1]: 1800 nM
IC50 [4]: 14 nM
IC50 [5]: 286 nM

O=C(CCC(c1ccccc1)P(=O)(O)O)NO (stereo unspecified)
IC50 [1]: 14000 nM
IC50 (Plasmodium falciparum [2]): 570 nM
IC50 (Plasmodium falciparum [3]): 400 nM
IC50 [4]: 12 nM
IC50 [5]: 592 nM

CN(O)C(=O)CSC(c1ccc(F)c(F)c1)P(=O)(O)O (racemic)
IC50 [1]: 42 nM
IC50 (Plasmodium falciparum [2]): 88 nM
IC50 (Plasmodium falciparum [3]): 111 nM
IC50 [4]: 14 nM
IC50 [5]: 8.5 nM

CN(O)C(=O)CCC(c1ccc(Cl)c(Cl)c1)P(=O)(O)O (stereo unspecified)
IC50 [1]: 280 nM
IC50 [4]: 2.8 nM
IC50 [5]: 208 nM

O=C(COC(c1ccc(F)c(F)c1)P(=O)(O)O)NO (stereo unspecified)
IC50 [1]: > 500000 nM
IC50 (Plasmodium falciparum [3]): > 50000 nM
IC50 [4]: 3900 nM
IC50 [5]: 49000 nM

O=CN(O)CCCP(=O)(O)O [FOSMIDOMYCIN]
IC50 [5]: 221 nM

CN(O)C(=O)CS[C@@H](c1ccccc1)P(=O)(O)O
IC50 [1]: 120 nM
IC50 [4]: 9.4 nM
Ki [4]: 1.7 nM
IC50 [5]: 5.1 nM

CN(O)C(=O)COC(c1ccc(Cl)c(Cl)c1)P(=O)(O)O (stereo unspecified)
IC50 [1]: 1600 nM
IC50 [4]: 14 nM
IC50 [5]: 200 nM

Cc1ccc(C(SCC(=O)N(C)O)P(=O)(O)O)cc1 (racemic)
IC50 [1]: 110 nM
IC50 (Plasmodium falciparum [2]): 95 nM
IC50 (Plasmodium falciparum [3]): 111 nM
IC50 [4]: 18 nM
IC50 [5]: 33 nM

O=C(CCC(c1ccc(F)c(F)c1)P(=O)(O)O)NO (stereo unspecified)
IC50 [1]: 3400 nM
IC50 (Plasmodium falciparum [2]): 65 nM
IC50 (Plasmodium falciparum [3]): 75 nM
IC50 [4]: 3.9 nM
IC50 [5]: 178 nM

CN(O)C(=O)COC(c1ccccc1)P(=O)(O)O (stereo unspecified)
IC50 [1]: 16000 nM
IC50 [4]: 37 nM
IC50 [5]: 940 nM

CN(O)C(=O)CCC(c1cccc2ccccc12)P(=O)(O)O (stereo unspecified)
IC50 [1]: 13000 nM
IC50 [4]: 9.4 nM
IC50 [5]: 3830 nM

O=C(CSC(c1ccccc1)P(=O)(O)O)NO (racemic)
IC50 [1]: 15000 nM
IC50 (Plasmodium falciparum [2]): 3770 nM
IC50 (Plasmodium falciparum [3]): 2900 nM
IC50 [4]: 110 nM
IC50 [5]: 600 nM

CN(O)C(=O)COC(c1ccc(F)c(F)c1)P(=O)(O)O (stereo unspecified)
IC50 [1]: 4600 nM
IC50 [4]: 12 nM
IC50 [5]: 240 nM

O=C(COC(c1ccccc1)P(=O)(O)O)NO (stereo unspecified)
IC50 [1]: 466000 nM
IC50 [4]: 1500 nM
IC50 [5]: 20000 nM

CN(O)C(=O)COC(c1cccc2ccccc12)P(=O)(O)O (stereo unspecified)
IC50 [1]: 15000 nM
IC50 [4]: 39 nM
IC50 [5]: 4600 nM

O=C(CSC(c1ccc(F)c(F)c1)P(=O)(O)O)NO (racemic)
IC50 [1]: 1700 nM
IC50 (Plasmodium falciparum [2]): 330 nM
IC50 (Plasmodium falciparum [3]): 160 nM
IC50 [4]: 15 nM
IC50 [5]: 77 nM

CN(O)C(=O)CSC(c1cccc2ccccc12)P(=O)(O)O (racemic)
IC50 [1]: 550 nM
IC50 (Plasmodium falciparum [2]): 510 nM
IC50 (Plasmodium falciparum [3]): 380 nM
IC50 [4]: 9.8 nM
IC50 [5]: 140 nM

CN(O)C(=O)CCC(c1ccccc1)P(=O)(O)O (stereo unspecified)
IC50 [1]: 2000 nM
IC50 (Plasmodium falciparum [2]): 74 nM
IC50 (Plasmodium falciparum [3]): 90 nM
IC50 [4]: 3.1 nM
IC50 [5]: 243 nM

CN(O)C(=O)CSC(c1ccc(Cl)c(Cl)c1)P(=O)(O)O (racemic)
IC50 [1]: 9.2 nM
IC50 (Plasmodium falciparum [2]): 85 nM
IC50 (Plasmodium falciparum [3]): 91 nM
IC50 [4]: 4.5 nM
IC50 [5]: 5.9 nM

CN(O)C(=O)CSC(c1ccccc1)P(=O)(O)O (racemic)
IC50 [1]: 280 nM
IC50 (Plasmodium falciparum [2]): 75 nM
IC50 (Plasmodium falciparum [3]): 30 nM
IC50 [4]: 24 nM
Ki [4]: 4.4 nM
IC50 [5]: 8.2 nM
